Legend:
[1] = biological target: T1, Adenosine receptor A2a (Homo sapiens, UniProt P29274); assay: Antagonist activity at human adenosine receptor A2a expressed in CHO cell membranes assessed as inhibition of NECA-induced cAMP accumulation measured as NECA EC50 at 5 uM incubated for 15 mins in presence of [3H]cAMP by liquid scintillation counting (Rvb = 68 nM)
Outline: (§1)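 Stably transfected CHO cells (human A2A or A2B) grown in DMEM-F12 with 10% FCS at 37 °C, 5% CO2. The cells were seeded at 200,000/well, washed after 24 h and held 2 h in HBSS (pH 7.3) with 1 U/ml adenosine deaminase. Ro20-1724 was added to 40 µM final for 15 min, then NECA dilutions ± one fixed test concentration in 2.5% DMSO, in duplicate.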

[2] = biological target: T1, Adenosine receptor A2a; assay: Antagonist activity at human adenosine receptor A2a expressed in CHO cell membranes assessed as inhibition of NECA-induced cAMP accumulation measured as NECA EC50 at 7 uM incubated for 15 mins in presence of [3H]cAMP by liquid scintillation counting (Rvb = 77 nM)
[3] = biological target: T2, Adenosine receptor A2b (Homo sapiens, UniProt P29275); assay: Antagonist activity at human adenosine receptor A2b expressed in CHO cell membranes assessed as inhibition of NECA-induced cAMP accumulation measured as NECA EC50 at 2 uM incubated for 15 mins in presence of [3H]cAMP by liquid scintillation counting (Rvb = 73 nM); outline: as §1
T2 sequence (P29275 whole entry): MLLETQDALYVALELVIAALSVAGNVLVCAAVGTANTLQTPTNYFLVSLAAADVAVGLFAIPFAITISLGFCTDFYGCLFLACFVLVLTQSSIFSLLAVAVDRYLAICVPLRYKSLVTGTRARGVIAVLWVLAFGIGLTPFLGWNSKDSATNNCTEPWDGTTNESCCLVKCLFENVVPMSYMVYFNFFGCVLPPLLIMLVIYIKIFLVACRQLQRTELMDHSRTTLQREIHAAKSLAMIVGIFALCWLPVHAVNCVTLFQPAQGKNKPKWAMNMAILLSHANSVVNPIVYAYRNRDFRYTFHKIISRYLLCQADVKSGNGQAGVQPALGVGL

T1 sequence (P29274 whole entry): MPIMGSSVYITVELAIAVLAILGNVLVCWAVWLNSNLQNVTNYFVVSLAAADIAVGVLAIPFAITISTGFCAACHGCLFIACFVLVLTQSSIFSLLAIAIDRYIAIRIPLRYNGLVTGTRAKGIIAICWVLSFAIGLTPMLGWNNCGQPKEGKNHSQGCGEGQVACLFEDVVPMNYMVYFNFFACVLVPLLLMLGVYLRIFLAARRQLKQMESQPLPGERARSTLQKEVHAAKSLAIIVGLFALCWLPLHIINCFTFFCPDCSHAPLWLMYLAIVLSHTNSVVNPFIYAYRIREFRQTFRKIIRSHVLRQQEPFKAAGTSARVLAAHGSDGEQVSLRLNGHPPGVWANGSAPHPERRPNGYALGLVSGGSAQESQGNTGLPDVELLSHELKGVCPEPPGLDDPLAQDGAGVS

CCN(CC)CCOc1ccc(CCN2CCCn3c2nc2c3c(=O)n(C)c(=O)n2C)cc1
EC50 [1]: 460 nM

Cn1c(=O)c2c(nc3n2CCCN3CCc2ccc(O)cc2)n(C)c1=O [9-(4-hydroxyphenethyl)-1,3-dimethyl-6,7,8,9-tetrahydropyrimido[1,2-a]purine-2,4(1H,3H)-dione]
EC50 [2]: 302 nM

CCCCn1c(=O)c2c(nc3n2CCCN3CCc2ccc(OCCN(CC)CC)cc2)n(CCCC)c1=O
EC50 [3]: 335 nM

Source: BindingDB's records for doi:10.1016/j.bmc.2016.07.028 (Jagiellonian University Medical College, 2016)
